# Experimental data of several laboratories.
# Protocols differ between the studies behind these lines.
# Target: Casein kinase I isoform epsilon (CSNK1E, Homo sapiens, UniProt P49674)
SMILES,read-out,mode,technique,concentration,measurement,result
Cn1cncc1[C@@](O)(COc1ccc(C#N)cc1-c1ccc(OC(F)(F)F)cc1)c1ccc(C#N)cc1,cell-free assay,,competition with immobilised ligand,1 µM,remaining binding,100%
COc1ncccc1-c1cnn2ccc(N3CCN(C(=O)OC(C)C)CC3)nc12,binding,,competition with immobilised ligand,1 µM,remaining binding,86%
CC(C)(C)c1cc(C=C(C#N)C#N)cc(Br)c1O,enzyme activity,inhibitor,,0.5 µM,remaining activity,92.1%
Nc1ncc(-c2nc(N3CCOCC3)nc(N3CCOCC3)n2)c(C(F)F)n1,binding,,competition with immobilised ligand,10 µM,remaining binding,38%
N#CC1(c2ccccn2)CCN(Cc2cc(C(=O)O)c(=O)n3ccccc23)CC1,cell-free assay,,competition with immobilised ligand,1 µM,remaining binding,100%
Cn1cc(-c2cc(F)cc(N3CCn4c(cc5c4CCCC5)C3=O)c2CO)cc(Nc2ccc(N3CCN(C4COC4)CC3)cn2)c1=O,enzyme activity,inhibitor,,0.1 µM,inhibition,12%
Cc1nn(C)cc1-c1nc2c(N3CCN(Cc4ccc(Cl)cc4)CC3)c(Cl)cnc2[nH]1,binding,,competition with immobilised ligand,1 µM,remaining binding,99%
O=c1[nH]c2ccccc2n1C1CCN(Cc2ccc(-c3[nH]c4cc5ncnc5cc4nc3-c3ccccc3)cc2)CC1,enzyme activity,,,0.5 µM,remaining activity,107%
Cn1cc(-c2cccc(N3CCc4c(sc5c4CC(C)(C)C5)C3=O)c2CO)cc(Nc2ccncn2)c1=O,enzyme activity,inhibitor,,1 µM,inhibition,1%
